The test system of assay [1] is HCT-116. The experiment in a line: Antiproliferative activity against human HCT116 cells assessed as reduction in cell viability measured after 72 hrs by MTT assay. It is filed as functional, cell-based. The essentials: (§1)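 Cells seeded 5×10^3/well, cultured overnight, then exposed to 10, 1, 0.1, 0.01, 0.001 and 0.0001 µM (from 10 mM DMSO stocks diluted in medium; vehicle 1% DMSO PBS) for 72 h at 37 °C. Medium replaced with 0.5 mg/mL MTT for 4 h, formazan dissolved in DMSO, A570 read. IC50 as mean ± SD of three independent experiments.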

Assay [2] has as its system A549. Put plainly: Antiproliferative activity against human A549 cells assessed as reduction in cell viability measured after 72 hrs by MTT assay. It is filed as functional, cell-based. The essentials: as §1
The subject of assay [3] is A549. Put plainly: Induction of apoptosis in human A549 cells assessed as late apoptotic cells at 30 nM after 12 hrs by Annexin-V FITC/propidium iodide staining based flow cytometric analysis (reference value: 1.22%). It is filed as functional. (In general: Flow cytometry measures light scatter and fluorescence of single cells or particles in a stream.)
Assay [4] concerns A549. The experiment in a line: Cell cycle arrest in human A549 cells assessed as accumulation at S phase at 30 nM after 24 hrs by propidium iodide/RNase A staining-based flow cytometric analysis (reference value: 12.57%). It is filed as functional.
Assay [5] has as its system SH-SY5Y. The experiment in a line: Antiproliferative activity against human SH-SY5Y cells assessed as reduction in cell viability measured after 72 hrs by MTT assay. It is filed as functional, cell-based. The method, boiled down:
(§2)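 Cells seeded at 5×10^3 per well and cultured overnight, then exposed for 72 h at 37 °C to six concentrations from 10 µM down to 0.0001 µM (from 10 mM DMSO stock diluted in medium; vehicle 1% DMSO in PBS). MTT at 0.5 mg/mL was added for 4 h, formazan dissolved in DMSO, and A570 read. IC50 given as mean ± SD of three independent experiments.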
Background: Tetrazolium assays rely on reduction of a dye to a coloured formazan, in cell work by metabolically active cells.

Assay [6] relates to A-375. Put plainly: Antiproliferative activity against human A375 cells assessed as reduction in cell viability measured after 72 hrs by MTT assay. It is filed as functional, cell-based. Conditions: A-375, 72 h. The method, boiled down: as §2
Assay [7] concerns A549. The experiment in a line: Cell cycle arrest in human A549 cells assessed as accumulation at G2 phase at 30 nM after 24 hrs by propidium iodide/RNase A staining-based flow cytometric analysis (reference value: 30.02%). It is filed as functional.
Assay [8] concerns MDA-MB-231. The experiment in a line: Antiproliferative activity against human MDA-MB-231 cells assessed as reduction in cell viability measured after 72 hrs by MTT assay. It is filed as functional, cell-based. The following applies: MDA-MB-231, 72 h. The essentials: as §2
For assay [9], the system named is A549. Put plainly: Induction of apoptosis in human A549 cells assessed as early apoptotic cells at 30 nM after 12 hrs by Annexin-V FITC/propidium iodide staining based flow cytometric analysis (reference value: 0.32%). It is filed as functional.
In assay [10] the test system is PC-3. Put plainly: Antiproliferative activity against human PC3 cells incubated for 72 hrs by 14C-thymidine incorporation assay. It is filed as functional, cell-based. The following applies: PC-3, 72 h.
Assay [11] has as its system A549. Put plainly: Cell cycle arrest in human A549 cells assessed as accumulation at G1 phase at 30 nM after 24 hrs by propidium iodide/RNase A staining-based flow cytometric analysis (reference value: 57.41%). It is filed as functional.
The subject of assay [12] is A549. Put plainly: Induction of apoptosis in human A549 cells assessed as necrotic cells at 30 nM after 12 hrs by Annexin-V FITC/propidium iodide staining based flow cytometric analysis (reference value: 1.28%). It is filed as functional.
The subject of assay [13] is A549. Put plainly: Inhibition of colony formation in human A549 cells at 10 nM incubated for 3 days followed by further incubation in drug-free medium and measured after 15 days by crystal violet staining-based inverted microscopic analysis. It is filed as functional, cell-based. The essentials: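 A549 cells were plated at 500 per well in 2 mL medium for 24 h, then treated for 3 days, with drug-free medium replaced every 3 days afterwards. At day 15 after plating, colonies were fixed in 95% ethanol for 15 min, stained with 0.1% crystal violet, and counted; a colony was defined as more than 100 cells. Mean ± SD of three independent experiments.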

Assay [14] relates to HL-60. Put plainly: Antiproliferative activity against human HL60 cells incubated for 96 hrs by cell-titer-Glo luminescent assay. It is filed as functional, cell-based. The following applies: HL-60, 96 h.
Assay [15] concerns MCF7. The experiment in a line: Antiproliferative activity against human MCF7 cells assessed as reduction in cell viability measured after 72 hrs by MTT assay. It is filed as functional, cell-based. Conditions: MCF7, 72 h. The essentials: as §2
Assay [16] has as its system A549. The experiment in a line: Induction of apoptosis in human A549 cells assessed as viable cells at 30 nM after 12 hrs by Annexin-V FITC/propidium iodide staining based flow cytometric analysis (reference value: 97.18%). It is filed as functional. The following applies: A549, 12 h, read-out: Activity.
The test system of assay [17] is A549. The experiment in a line: Inhibition of elongation factor 1-alpha1 expression in human A549 cells at 100 nM after 24 hrs by Western blot analysis. It is filed as functional. A general note: In western blotting, separated proteins are transferred to a membrane and probed.
Setting [18] is: Homo sapiens, HCT-116, 72 h, read-out: IC50.
Setting [19] is: Homo sapiens, A549, 72 h, read-out: IC50.

Active and inactive are the calls of the source.

What is called IC50 is the concentration that gives 50% inhibition. In the case of `CC[C@H](C)[C@@H]1NC(=O)[C@]2(C)O[C@H]2C[C@@H](OC)/C(C)=C/C=C/[C@@H](C)[C@@H](c2ccccc2)OC(=O)[C@H](C(C)(C)O)NC(=O)[C@@H](Cc2cc(Cl)c(O)c(Cl)c2)NC1=O`, the figures for the IC50 in [1] (setting [18]) and in assay [2] (setting [19]) were over 1000 nM and 557 nM, respectively.
Turning to `COc1cccc2c1C(=O)c1c(O)c3c(c(O)c1C2=O)C[C@@](O)(C(=O)CO)C[C@@H]3O[C@H]1C[C@H](N)[C@H](O)[C@H](C)O1` [DOXORUBICIN], the IC50 in assay [1] (setting [18]) worked out at 366 nM; in assay [2] (setting [19]), 459 nM.
In the case of `CO[C@@H]1C/C=C(\C)C(=O)N(C)[C@@H](C(C)C)C(=O)N[C@H](Cc2ccccc2)C(=O)N[C@@H](C(C)C)C(=O)O[C@H](c2ccccc2)C/C=C/C=C/1C`, the IC50 in assay [1] (setting [18]) and in [2] (setting [19]) was over 100 nM in each case.
Take `CC[C@H](C)[C@H]1C(=O)N[C@H](Cc2ccc(O)c(OC)c2)C(=O)N[C@@H](C(C)(C)O)C(=O)O[C@H](c2ccccc2)[C@H](C)/C=C/C=C(\C)[C@H](OC)C[C@@H]2O[C@@]2(C)C(=O)N1C`: the IC50 was found to be 25.2 nM in assay [1] (setting [18]) and 3.7 nM in [2] (setting [19]).
In general, inhibition refers to the percentage by which the read-out fell short of the control. Take `CC[C@H](C)[C@H]1C(=O)N[C@H](Cc2cc(Cl)c(O)c(Cl)c2)C(=O)N[C@@H](C(C)(C)O)C(=O)O[C@H](c2ccccc2)[C@H](C)/C=C/C=C(\C)[C@H](OC)C[C@@H]2O[C@@]2(C)C(=O)N1C`: the Activity amounted to 22.88% in assay [3]; 7.38% in assay [4]; 49.41% in [7]; 4.11% in [9]; 43.21% in [11]; 11.44% in [12]. Besides, the IC50 worked out at 2.1 nM in [5]; 2.4 nM in [6]; 17 nM in assay [1] (setting [18]); 7.5 nM in assay [8]; 1 nM in assay [10]; 13.1 nM in [2] (setting [19]). Moreover, the IC50 in assay [14] was found to be 12 nM; in assay [15] it was 8.7 nM. For the same molecule, in assay [13], the inhibition result was “Active”. Also, the viability at 0.03 µM in [16] turned out to be 61.6%.
Turning to `CC[C@H](C)[C@H]1C(=O)N[C@H](Cc2cc(Cl)c(O)c(Cl)c2)C(=O)N[C@@H](C(C)C)C(=O)O[C@H](c2ccccc2)[C@H](C)/C=C/C=C(\C)[C@H](OC)C[C@@H]2O[C@@]2(C)C(=O)N1C`, the IC50 is 10.5 nM in assay [1] (setting [18]) and 3.2 nM in assay [2] (setting [19]).
For `CC/C1=C\C=C\[C@@H](C)[C@@H](c2ccccc2)OC(=O)[C@H](C(C)C)NC(=O)[C@@H](Cc2cc(Cl)c(O)c(Cl)c2)NC(=O)[C@H](C(C)C)N(C)C(=O)/C(C)=C/C[C@H]1OC` the same measures were 60.3 nM and 13.1 nM.
`CC[C@H](C)[C@H]1C(=O)N[C@H](Cc2cc(Cl)c(O)c(Cl)c2)C(=O)N[C@@H](C(C)(C)O)C(=O)O[C@H](c2ccccc2)C/C=C/C=C(\C)[C@H](OC)C[C@@H]2O[C@@]2(C)C(=O)N1C`: the IC50 in assay [1] (setting [18]) stood at 78.2 nM; in [2] (setting [19]), 90.3 nM.
On the same counts, the results for `CC[C@H](C)[C@H]1C(=O)N[C@H](Cc2cc(Cl)c(O)c(Cl)c2)C(=O)N[C@@H](C(C)(C)O)C(=O)O[C@H](c2ccccc2)[C@H](C)/C=C/C=C(\C)[C@H](OC)C/C=C(\C)C(=O)N1C` are 16.7 nM and 10.1 nM.
For the molecule `CO[C@@H]1C/C=C(\C)C(=O)N(C)[C@@H](C(C)C)C(=O)N[C@H](Cc2ccccc2)C(=O)N[C@@H](C(C)C)C(=O)O[C@H](c2ccccc2)[C@H](C)/C=C/C=C/1C`, the IC50 in assay [1] (setting [18]) and in assay [2] (setting [19]) was over 100 nM each time.
In [17] (A549, 24 h), `CO[C@@H]1C[C@@H]2O[C@@]2(C)C(=O)N(C)[C@@H](C(C)C)C(=O)N[C@H](Cc2cc(Cl)c(O)c(Cl)c2)C(=O)N[C@@H](C(C)(C)O)C(=O)O[C@H](c2ccccc2)[C@H](C)/C=C/C=C/1C` registered an inhibition at 0.1 µM of 100%. Further, the values for the IC50 in assay [1] (setting [18]) and in [2] (setting [19]) were 6.7 nM and 3.5 nM, respectively.
For `CC[C@H](C)[C@H]1C(=O)N[C@H](Cc2ccccc2)C(=O)N[C@@H](C(C)(C)O)C(=O)O[C@H](c2ccccc2)[C@H](C)/C=C/C=C(\C)[C@H](OC)C[C@@H]2O[C@@]2(C)C(=O)N1C`, the IC50 in assay [1] (setting [18]) worked out at 20.9 nM; in assay [2] (setting [19]) it was 14.3 nM.
On the same counts, the results for `CC[C@H](C)[C@H]1C(=O)N[C@H](Cc2cc(Cl)c(O)c(Cl)c2)C(=O)N[C@@H](C(C)(C)O)C(=O)O[C@H](c2ccccc2)[C@H](C)/C=C/C=C(\C)[C@H](OC)C/C=C/C(=O)N1C` are 124 nM and 40.5 nM.
Regarding `CO[C@@H]1C/C=C(\C)C(=O)N(C)[C@@H](C(C)C)C(=O)N[C@H](Cc2ccc(O)cc2)C(=O)N[C@@H](C(C)C)C(=O)O[C@H](c2ccccc2)[C@H](C)/C=C/C=C/1C`, the IC50 worked out at 59.7 nM in assay [1] (setting [18]) and 35.9 nM in assay [2] (setting [19]).
Turning to `CO[C@@H]1C/C=C(\C)C(=O)N(C)[C@@H](C(C)C)C(=O)N[C@H](Cc2cc(Cl)c(O)c(Cl)c2)C(=O)N[C@@H](CC(C)C)C(=O)O[C@H](c2ccccc2)[C@H](C)/C=C/C=C/1C`, the IC50 in assay [1] (setting [18]) and in assay [2] (setting [19]) was over 100 nM throughout.
Regarding `CO[C@@H]1C[C@@H]2O[C@@]2(C)C(=O)N[C@@H](C(C)C)C(=O)N[C@H](Cc2cc(Cl)c(O)c(Cl)c2)C(=O)N[C@@H](C(C)(C)O)C(=O)O[C@H](c2ccccc2)[C@H](C)/C=C/C=C/1C`, the inhibition entry in [17] was “inactive”. In addition, the IC50 result in assay [1] (hct-116) and in assay [2] (a549) was “Not Active” throughout.
Regarding `CO[C@@H]1C/C=C(\C)C(=O)N(C)[C@@H](C(C)C)C(=O)N[C@H](Cc2cc(Cl)c(O)c(Cl)c2)C(=O)N[C@@H](C(C)C)C(=O)O[C@H](c2ccccc2)[C@H](C)/C=C/C=C/1C`, the values for the IC50 in assay [1] (setting [18]) and in assay [2] (setting [19]) were 42.1 nM and 21.6 nM, respectively.

For the origin of these results see ChEMBL document CHEMBL4346669, “Novel nannocystin A analogues as anticancer therapeutics: Synthesis, biological evaluations and structure-activity relationship studies” (Eur J Med Chem, 2019).
